What was measured:
[1] = tested on: Human immunodeficiency virus 1; assay: Antiviral activity against VSV-G pseudotyped HIV1 infected in human SupT1 cells after 48 hrs by firefly luciferase reporter gene assay; assay type: functional, organism-based; conditions: Human immunodeficiency virus 1, SUP-T1, 48 h
Outline: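 293T cells (2 × 105) cotransfected with 0.6 μg pNL-Luc-E−-Vpu− and 0.4 μg pHIT/G. Supernatant harvested at 48 h, 0.45 μm filtered, capsid p24 quantified by antigen-capture ELISA. SupT1 cells infected at MOI 1, 37 °C, 48 h, with compound at several concentrations, each in triplicate. Efavirenz as control. Inhibition measured by firefly luciferase; IC50 calculated from it.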

HepG2 = assay: Cytotoxicity against human HepG2 cells assessed as reduction in cell viability after 96 hrs by MTT assay; assay type: cell-based; conditions: HepG2, 96 h
Outline: (§1)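 MTT assay. Cells were grown in RPMI 1640 with 10% FBS, penicillin and streptomycin at 37 °C under 5% CO2, then seeded at 1200 cells/well. Compounds were added after 24 h at 10−4 to 10−8 M (five concentrations, final DMSO 0.1% v/v) and incubated 96 h. Absorbance was read at 570 nm. Paclitaxel was the positive control, with triplicates per concentration; IC50 was calculated from these.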

NCI-H460 = assay: Cytotoxicity against human NCI-H460 cells assessed as reduction in cell viability after 96 hrs by MTT assay; assay type: cell-based; conditions: NCI-H460, 96 h; outline: as §1
BGC-823 = assay: Cytotoxicity against human BGC823 cells assessed as reduction in cell viability after 96 hrs by MTT assay; assay type: cell-based; conditions: BGC-823, 96 h; outline: as §1
Influenza A virus = assay: Antiviral activity against VSV-G pseudotyped Influenza A virus infected in human SupT1 cells after 48 hrs by firefly luciferase reporter gene assay; assay type: functional, organism-based; conditions: SUP-T1, 48 h

Q: Which IC50 [1] does the source give for `Cc1cc(O)c2c(c1C=O)O[C@]1(C2)[C@H](C)CC[C@H]2C(C)(C)[C@H](O)CC[C@@]21C` here?
A: 15.6 to 20.5 µM

Q: What about the IC50 (HepG2) of the same molecule?
A: 18.4 µM

Q: And the IC50 (NCI-H460)?
A: 15.8 µM

Q: What about the IC50 (BGC-823) of the same molecule?
A: 21.9 µM

Q: For `CC(=O)/C=C/c1c(CO)cc(O)c2c1O[C@]1(C2)[C@H](C)CC[C@H]2C(C)(C)[C@H](O)CC[C@@]21C`, which IC50 (Influenza A virus) is on record?
A: 12.4 to 23.4 µM

Q: How did the IC50 [1] turn out when `C=C1CC[C@H]2C(C)(C)[C@H](O)CC[C@]2(C)[C@@]12Cc1c(O)cc(COC(C)=O)c(C=O)c1O2` was run?
A: 15.6 to 20.5 µM

Q: Which results are given for `CC(=O)C[C@@H]1OCc2cc(O)c3c(c21)O[C@]1(C3)[C@H](C)CC[C@H]2C(C)(C)[C@H](O)CC[C@@]21C`?
A: IC50 [1]: 15.6 to 20.5 µM; IC50 (Influenza A virus): 12.4 to 23.4 µM; IC50 (HepG2): 24.6 µM

Q: For `CC(=O)O[C@@H]1CC[C@@]2(C)[C@@H](CC[C@@H](C)[C@]23Cc2c(O)cc(CO)c(C=O)c2O3)C1(C)C`, which IC50 [1] is on record?
A: 15.6 to 20.5 µM

Q: For `CC(=O)O[C@@H]1CC[C@@]2(C)[C@@H](CC[C@@H](C)[C@]23Cc2c(O)cc4c(c2O3)COC4=O)C1(C)C`, which IC50 (Influenza A virus) is on record?
A: 12.4 to 23.4 µM

Q: With `CC(=O)C[C@H]1OCc2cc(O)c3c(c21)O[C@]1(C3)[C@H](C)CC[C@H]2C(C)(C)[C@H](O)CC[C@@]21C` as the molecule, how does the IC50 (Influenza A virus) read?
A: 12.4 to 23.4 µM

Q: Which IC50 [1] does the source give for `CC(=O)O[C@@H]1CC[C@@]2(C)[C@@H](CC[C@@H](C)[C@]23Cc2c(O)cc(C)c(C=O)c2O3)C1(C)C` here?
A: 15.6 to 20.5 µM

Q: And the IC50 (Influenza A virus)?
A: 12.4 to 23.4 µM

Q: What about the IC50 (HepG2) of the same molecule?
A: 24.7 µM

Q: What does the source list for `CC(=O)O[C@H]1C(=O)[C@@]2(C)[C@H]([C@H](OC(=O)c3ccccc3)[C@]3(O)C[C@H](OC(=O)[C@H](O)[C@@H](NC(=O)c4ccccc4)c4ccccc4)C(C)=C1C3(C)C)[C@]1(OC(C)=O)CO[C@@H]1C[C@@H]2O` [PACLITAXEL]?
A: IC50 (HepG2): 0.0063 µM; IC50 (NCI-H460): 0.001 µM; IC50 (BGC-823): 0.0008 µM

Q: For `NC(=O)c1ncn([C@@H]2O[C@H](CO)[C@@H](O)[C@H]2O)n1` [RIBAVIRIN], which IC50 (Influenza A virus) is on record?
A: 0.002 µM

— ChEMBL document CHEMBL4190193, “Stachybotrysins A-G, Phenylspirodrimane Derivatives from the Fungus Stachybotrys chartarum” (J Nat Prod, 2017)
